In ChEMBL document CHEMBL3853352, “Anti-tubercular activities of 5,6,7,8-tetrahydrobenzo[4,5]thieno[2,3-d]pyrimidin-4-amine analogues endowed with high activity toward non-replicative Mycobacterium tuberculosis” (Bioorg Med Chem, 2016):
In brackets after ≈: the same amount, converted by molar mass.

Legend:
[1] = Inhibition of Mycobacterium tuberculosis ADH assessed as decrease in conversion of L-alanine to pyruvate by measuring NADH by spectrophotometry; parameters: species or system Mycobacterium tuberculosis H37Rv
Method in brief: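 Mtb L-AlaDH oxidative deamination of L-alanine to pyruvate at 37 °C. NADH formation read at 340 nm. Compounds tested from 25 µM to 0.5 µM. Background read from the reaction mixture without enzyme. IC50 values calculated from the concentration series.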

[2] = biological target: T1, L-lysine-epsilon aminotransferase (Mycobacterium tuberculosis) (UniProt P9WQ77); assay: Inhibition of Mycobacterium tuberculosis LAT at 25 uM
T1 sequence (whole entry): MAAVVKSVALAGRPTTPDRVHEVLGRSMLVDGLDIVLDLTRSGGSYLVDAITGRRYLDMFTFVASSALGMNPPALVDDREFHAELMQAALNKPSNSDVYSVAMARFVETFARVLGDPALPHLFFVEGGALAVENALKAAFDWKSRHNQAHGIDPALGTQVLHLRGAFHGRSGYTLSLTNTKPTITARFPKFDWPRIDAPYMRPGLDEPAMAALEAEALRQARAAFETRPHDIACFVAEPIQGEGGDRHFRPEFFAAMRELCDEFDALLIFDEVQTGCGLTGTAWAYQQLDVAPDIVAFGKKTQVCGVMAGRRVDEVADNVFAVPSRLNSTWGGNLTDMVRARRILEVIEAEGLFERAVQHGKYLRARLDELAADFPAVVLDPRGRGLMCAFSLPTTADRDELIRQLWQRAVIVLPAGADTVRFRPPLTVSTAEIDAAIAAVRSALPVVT

[3] = tested on: Mycobacterium tuberculosis H37Rv; assay: Inhibition of Mycobacterium tuberculosis ADH assessed as decrease in conversion of L-alanine to pyruvate at 25 uM by measuring NADH by spectrophotometry
[4] = tested on: Mycobacterium tuberculosis; assay: Antimycobacterial activity against Mycobacterium tuberculosis H37Rv after 7 days by MABA; format: functional; settings: 168 h
Method in brief: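 M. tuberculosis H37Rv inoculum taken from fresh LJ medium, resuspended in 7H9-S (7H9, 0.1% casitone, 0.5% glycerol, OADC), adjusted to McFarland No. 1 and diluted 1:20. Serial two-fold drug dilutions in 7H9-S, with growth and sterile controls. Incubated 7 days at 37 °C in normal atmosphere, then alamar blue added and incubated overnight. MIC = lowest concentration preventing the blue-to-pink change.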

[5] = Cytotoxicity against mouse RAW264.7 cells assessed as inhibition of cell proliferation at 50 ug/ml after 48 hrs by MTT assay; format: toxicity
Method in brief: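 RAW 264.7 mouse macrophages grown in RPMI with 10% FBS and penicillin/streptomycin, then seeded at about 5000 cells/well on poly-L-lysine-coated plates. Pre-incubated 24 h at 37 °C, 5% CO2, then exposed to compound for 48 h. MTT (0.5 mg/ml) added for 3 h and formazan read at 595 nm.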

[6] = tested on: Mycobacterium tuberculosis; assay: Antimycobacterial activity against dormant stage of Mycobacterium tuberculosis H37Rv assessed as reduction in bacterial growth under nutrient starved conditions at 10 ug/ml for 7 days measured after 28 days; format: functional
Method in brief: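 H37Rv grown in 7H9/OADC, washed twice and resuspended in PBS, then held in sealed bottles at 37 °C for 6 weeks. Starved cultures exposed to compound at 10 ug/ml for 7 days. Cells diluted 10-fold serially to 10^-6 in 7H9/OADC and plated in triplicate. Incubated 28 days at 37 °C without agitation; wells with visible growth scored positive and MPN calculated.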

Row | SMILES | IC50 [1] [µM] | inhibition [2] [%] | inhibition [3] [%] | MIC [4] [µM] | inhibition at 48 h, 50 ug/ml [5] [%] | fold change (FC) [6]
1 | Cc1ccc(Nc2nc(-c3ccccc3)nc3sc4c(c23)CCCC4)cc1 | 7.97 | < 50 | 50 | 33.6 (≈ 12.5 µg/mL) | 41.1 | >1
2 | Cc1cccc(C)c1Nc1nc(C2CC2)nc2sc3c(c12)CCCC3 | 7.55 | < 50 | 50 | 17.9 (≈ 6.25 µg/mL) | 13.5 | >1
3 | Brc1ccc(Nc2nc(-c3ccccc3)nc3sc4c(c23)CCCC4)cc1 | 8.7 | < 50 | 50 | 28.6 (≈ 12.5 µg/mL) | 20.4 | >1
4 | Cc1ccc(C)c(Nc2nc(-c3ccccc3)nc3sc4c(c23)CCCC4)c1 | 5.82 | < 50 | 50 | 2.02 (≈ 0.779 µg/mL) | 3.23 | >1
5 | Clc1ccc(Nc2nc(-c3ccccc3)nc3sc4c(c23)CCCC4)cc1 | 2.72 | < 50 | 50 | 63.8 (≈ 25 µg/mL) | 20.8 | >1
6 | CCc1nc(Nc2c(C)cccc2C)c2c3c(sc2n1)CCCC3 | 5.02 | < 50 | 50 | 18.5 (≈ 6.25 µg/mL) | 26.5 | >1
7 | COc1ccc(Nc2nc(C3CC3)nc3sc4c(c23)CCCC4)cc1 | > 25 | < 50 | – | 17.8 (≈ 6.25 µg/mL) | 34.4 | >1
8 | c1ccc(Nc2nc(C3CC3)nc3sc4c(c23)CCCC4)cc1 | > 25 | < 50 | – | 9.72 (≈ 3.12 µg/mL) | 8.8 | –
9 | NNC(=O)c1ccncc1 [ISONIAZID] | > 25 | – | – | 0.66 (≈ 0.0905 µg/mL) | 12.2 | 1.2
10 | Clc1ccc(Nc2nc(C3CC3)nc3sc4c(c23)CCCC4)cc1 | 11.1 | < 50 | 50 | 8.78 (≈ 3.12 µg/mL) | 15.5 | –
11 | Fc1ccc(Nc2nc(-c3ccccc3)nc3sc4c(c23)CCCC4)cc1 | 12.2 | < 50 | 50 | 33.3 (≈ 12.5 µg/mL) | 33.4 | –
12 | c1ccc(CCNc2nc(-c3ccccc3)nc3sc4c(c23)CCCC4)cc1 | 5.6 | < 50 | 50 | 64.8 (≈ 25 µg/mL) | 24.6 | >1
13 | COc1ccc(Nc2nc(-c3ccccc3)nc3sc4c(c23)CCCC4)cc1 | 8.72 | < 50 | 50 | 16.1 (≈ 6.25 µg/mL) | 28.2 | >1
14 | c1ccc(Nc2nc(-c3ccccc3)nc3sc4c(c23)CCCC4)cc1 | 11.4 | < 50 | 50 | 4.36 (≈ 1.56 µg/mL) | 7.15 | >1
15 | CCc1nc(Nc2ccc(C)cc2C)c2c3c(sc2n1)CCCC3 | 7.41 | < 50 | 50 | 74.1 (≈ 25 µg/mL) | 9.65 | >1
16 | CCc1nc(NCc2ccccc2)c2c3c(sc2n1)CCCC3 | 6.03 | < 50 | 50 | 38.6 (≈ 12.5 µg/mL) | 7.05 | >1
17 | c1ccc(CNc2nc(C3CC3)nc3sc4c(c23)CCCC4)cc1 | 4.23 | < 50 | 50 | 18.6 (≈ 6.25 µg/mL) | 23.1 | >1
18 | c1ccc(CNc2nc(-c3ccccc3)nc3sc4c(c23)CCCC4)cc1 | 9.68 | < 50 | 50 | 33.6 (≈ 12.5 µg/mL) | 26.5 | >1
19 | COc1c(N2C[C@@H]3CCCN[C@@H]3C2)c(F)cc2c(=O)c(C(=O)O)cn(C3CC3)c12 [MOXIFLOXACIN] | > 25 | – | – | 1.26 (≈ 0.506 µg/mL) | – | 2.7
20 | Fc1ccc(Nc2nc(C3CC3)nc3sc4c(c23)CCCC4)cc1 | 8.91 | < 50 | – | 36.8 (≈ 12.5 µg/mL) | 4.82 | >1
21 | CO[C@H]1/C=C/O[C@@]2(C)Oc3c(C)c(O)c4c(O)c(c(/C=N/N5CCN(C)CC5)c(O)c4c3C2=O)NC(=O)/C(C)=C\C=C\[C@H](C)[C@H](O)[C@@H](C)[C@@H](O)[C@@H](C)[C@H](OC(C)=O)[C@@H]1C [RIFAMPIN] | > 25 | – | – | 0.23 (≈ 0.189 µg/mL) | 9.56 | 2
22 | Cc1cccc(C)c1Nc1nc(-c2ccccc2)nc2sc3c(c12)CCCC3 | 8.82 | < 50 | 50 | 8.11 (≈ 3.13 µg/mL) | 25.5 | >1
23 | CCc1nc(Nc2ccc(Cl)cc2)c2c3c(sc2n1)CCCC3 | 4.94 | < 50 | 50 | 18.2 (≈ 6.25 µg/mL) | 15.6 | >1
24 | CCc1nc(Nc2ccc(F)cc2)c2c3c(sc2n1)CCCC3 | 6.05 | < 50 | 50 | 38.2 (≈ 12.5 µg/mL) | 14 | >1
25 | c1ccc(CCNc2nc(C3CC3)nc3sc4c(c23)CCCC4)cc1 | 17 | < 50 | 50 | 35.8 (≈ 12.5 µg/mL) | 17.4 | –
26 | CC[C@@H](CO)NCCN[C@@H](CC)CO [ETHAMBUTOL] | > 25 | – | – | 7.64 (≈ 1.56 µg/mL) | – | –
27 | Cc1ccc(Nc2nc(C3CC3)nc3sc4c(c23)CCCC4)cc1 | 13.4 | < 50 | 50 | 74.5 (≈ 25 µg/mL) | 16.2 | –
28 | CCc1nc(Nc2cc(C)ccc2C)c2c3c(sc2n1)CCCC3 | > 25 | < 50 | – | 74.1 (≈ 25 µg/mL) | 29.9 | –
